Activity calls are given as the source filed them. The calls are words filed in the database; no cut-off is given here.
Columns and labels:
Mus musculus [1] = experiment: Effect on survival of BALB/c mouse infected with influenza A virus (A/duck/Minnesota/1525/1981 (H5N1)) at 3 mg/kg/day, po once daily for 5 days administered 1 hr after infection relative to carboxymethyl cellulose; format: functional, organism-based
Mus musculus [2] = experiment: Effect on survival of BALB/c mouse infected with influenza A virus (A/duck/Minnesota/1525/1981 (H5N1)) at 300 mg/kg/day, po qid for 5 days administered 24 hrs after infection relative to carboxymethyl cellulose; format: functional, organism-based
Mus musculus [3] = experiment: Effect on survival in BALB/c mouse infected with influenza A virus (A/duck/Minnesota/1525/1981 (H5N1)) at 600 mg/kg/day, po administered 60 hrs after infection relative to carboxymethyl cellulose; format: functional, organism-based
Mus musculus [4] = experiment: Effect on survival in BALB/c mouse infected with influenza A virus (A/duck/Minnesota/1525/1981 (H5N1)) at 600 mg/kg/day, po administered 24 hrs after infection relative to carboxymethyl cellulose; format: functional, organism-based
Mus musculus [5] = experiment: Lowering of Arterial oxygen saturation decline in BALB/c mouse infected with influenza A virus (A/duck/Minnesota/1525/1981 (H5N1)) at 100 mg/kg/day, po qid for 5 days administered 1 hr after infection measured on day 11 relative to carboxymethyl cellulose; format: functional
In short: (§1)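 Arterial oxygen saturation was measured by pulse oximeter, with the ear probe placed on the thigh and read after 30 s stabilization. Values were taken on day 11, 10 mice per group. Mice dead from infection were assigned 75%. Means were compared with CMC controls by t test.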

Mus musculus [6] = experiment: Lowering of Arterial oxygen saturation decline in BALB/c mouse infected with influenza A virus (A/duck/Minnesota/1525/1981 (H5N1)) at 3 mg/kg/day, po twice daily for 5 days administered 1 hr after infection measured on day 11 relative to carboxymethyl cellulose; format: functional; in short: as §1
Mus musculus [7] = experiment: Effect on survival in BALB/c mouse infected with influenza A virus (A/duck/Minnesota/1525/1981 (H5N1)) at 300 mg/kg/day, po administered 48 hrs after infection relative to carboxymethyl cellulose; format: functional, organism-based
Mus musculus [8] = experiment: Effect on survival of BALB/c mouse infected with influenza A virus (A/duck/Minnesota/1525/1981 (H5N1)) at 300 mg/kg/day, po qid for 5 days administered 1 hr after infection relative to carboxymethyl cellulose; format: functional, organism-based
Mus musculus [9] = experiment: Effect on survival of BALB/c mouse infected with influenza A virus (A/duck/Minnesota/1525/1981 (H5N1)) at 100 mg/kg/day, po twice daily for 5 days administered 1 hr after infection relative to carboxymethyl cellulose; format: functional, organism-based
Mus musculus [10] = experiment: Effect on survival of BALB/c mouse infected with influenza A virus (A/duck/Minnesota/1525/1981 (H5N1)) at 300 mg/kg/day, po twice daily for 5 days administered 1 hr after infection relative to carboxymethyl cellulose; format: functional, organism-based
Mus musculus [11] = experiment: Effect on survival of BALB/c mouse infected with influenza A virus (A/duck/Minnesota/1525/1981 (H5N1)) at 100 mg/kg/day, po once daily for 5 days administered 1 hr after infection relative to carboxymethyl cellulose; format: functional, organism-based
Mus musculus [12] = experiment: Effect on survival in BALB/c mouse infected with influenza A virus (A/duck/Minnesota/1525/1981 (H5N1)) at 600 mg/kg/day, po administered 12 hrs after infection relative to carboxymethyl cellulose; format: functional, organism-based
Mus musculus [13] = experiment: Inhibition of increase in lung weight of BALB/c mouse infected with influenza A virus (A/duck/Minnesota/1525/1981 (H5N1)) at 100 mg/kg/day, po qid for 5 days administered 1 hr after infection measured on day 6 relative to carboxymethyl cellulose; format: functional
Mus musculus [14] = experiment: Effect on survival of BALB/c mouse infected with influenza A virus (A/duck/Minnesota/1525/1981 (H5N1)) at 300 mg/kg/day, po qid for 5 days administered 60 hrs after infection relative to carboxymethyl cellulose; format: functional, organism-based
Mus musculus [15] = experiment: Lowering of arterial oxygen saturation decline in BALB/c mouse infected with influenza A virus (A/duck/Minnesota/1525/1981 (H5N1)) at 300 mg/kg/day, po qid for 5 days administered 72 hrs after infection measured on day 11 relative to carboxymethyl cellulose; format: functional
Mus musculus [16] = experiment: Effect on survival in BALB/c mouse infected with influenza A virus (A/duck/Minnesota/1525/1981 (H5N1)) at 300 mg/kg/day, po administered 12 hrs after infection relative to carboxymethyl cellulose; format: functional, organism-based
Mus musculus [17] = experiment: Lowering of Arterial oxygen saturation decline in BALB/c mouse infected with influenza A virus (A/duck/Minnesota/1525/1981 (H5N1)) at 10 mg/kg/day, po twice daily for 5 days administered 1 hr after infection measured on day 11 relative to carboxymethyl cellulose; format: functional; in short: as §1
Mus musculus [18] = experiment: Effect on survival of BALB/c mouse infected with influenza A virus (A/duck/Minnesota/1525/1981 (H5N1)) at 100 mg/kg/day, po qid for 5 days administered 1 hr after infection relative to carboxymethyl cellulose; format: functional, organism-based
Mus musculus [19] = experiment: Lowering of arterial oxygen saturation decline in BALB/c mouse infected with influenza A virus (A/duck/Minnesota/1525/1981 (H5N1)) at 100 mg/kg/day, po once daily for 5 days administered 1 hr after infection measured on day 11 relative to carboxymethyl cellulose; format: functional
Mus musculus [20] = experiment: Effect on survival of BALB/c mouse infected with influenza A virus (A/duck/Minnesota/1525/1981 (H5N1)) at 300 mg/kg/day, po qid for 5 days administered 36 hrs after infection relative to carboxymethyl cellulose; format: functional, organism-based
Mus musculus [21] = experiment: Lowering of arterial oxygen saturation decline in BALB/c mouse infected with influenza A virus (A/duck/Minnesota/1525/1981 (H5N1)) at 10 mg/kg/day, po once daily for 5 days administered 1 hr after infection measured on day 11 relative to carboxymethyl cellulose; format: functional
Influenza A virus = experiment: Inhibition of Influenza A virus (A/gull/Pennsylvania/4175/83 (H5N1)) replication in MDCK cells by virus yield reduction assay; format: functional
Mus musculus [22] = experiment: Effect on survival in BALB/c mouse infected with influenza A virus (A/duck/Minnesota/1525/1981 (H5N1)) at 600 mg/kg/day, po administered 48 hrs after infection relative to carboxymethyl cellulose; format: functional, organism-based
Mus musculus [23] = experiment: Effect on survival in BALB/c mouse infected with influenza A virus (A/duck/Minnesota/1525/1981 (H5N1)) at 300 mg/kg/day, po administered 24 hrs after infection relative to carboxymethyl cellulose; format: functional, organism-based
Mus musculus [24] = experiment: Lowering of arterial oxygen saturation decline in BALB/c mouse infected with influenza A virus (A/duck/Minnesota/1525/1981 (H5N1)) at 300 mg/kg/day, po qid for 5 days administered 60 hrs after infection measured on day 11 relative to carboxymethyl cellulose; format: functional
Mus musculus [25] = experiment: Lowering of arterial oxygen saturation decline in BALB/c mouse infected with influenza A virus (A/duck/Minnesota/1525/1981 (H5N1)) at 300 mg/kg/day, po qid for 5 days administered 96 hrs after infection measured on day 11 relative to carboxymethyl cellulose; format: functional

NC(=O)c1nc(F)cnc1O [FAVIPIRAVIR]
Activity (Mus musculus [1]): inactive
Activity (Mus musculus [2]): Active
Activity (Mus musculus [3]): Active
Activity (Mus musculus [4]): Active
Activity (Mus musculus [5]): 85.9%
Activity (Mus musculus [6]): 75%
Activity (Mus musculus [7]): Active
Activity (Mus musculus [8]): Active
Activity (Mus musculus [9]): Active
Activity (Mus musculus [10]): Active
Activity (Mus musculus [11]): Active
Activity (Mus musculus [12]): Active
Activity (Mus musculus [13]): 140 mg
Activity (Mus musculus [14]): Active
Activity (Mus musculus [15]): 84.1%
Activity (Mus musculus [16]): Active
Activity (Mus musculus [17]): 75.5%
Activity (Mus musculus [18]): Active
Activity (Mus musculus [19]): 80.8%
Activity (Mus musculus [20]): Active
Activity (Mus musculus [21]): 77%
EC90 (Influenza A virus): 7.7 µM
Activity (Mus musculus [22]): Active
Activity (Mus musculus [23]): Active
Activity (Mus musculus [24]): 84.6%
Activity (Mus musculus [25]): 81.2%
